Source: ChEMBL document CHEMBL2331340, “Novel antitumor indolizino[6,7-b]indoles with multiple modes of action: DNA cross-linking and topoisomerase I and II inhibition” (J Med Chem, 2013)
Active and inactive are the calls of the source. The rule behind the calls is not given here.

Key:
NCI-H460 [1] = assay: Induction of apoptosis in human H460 cells assessed as increase in apoptotic cells at IC50 after 72 hrs by annexin V-FITC/propidium iodide staining-based FACS flow cytometric analysis (reference value: 9.29%); type: functional
[2] = target: T1, DNA topoisomerase 1 (Homo sapiens) (UniProt P11387); assay: Inhibition of DNA topoisomerase 1 (unknown origin)-mediated relaxation of supercoiled pHOT DNA at 25 to 200 uM after 30 to 45 mins by agarose gel electrophoresis
T1 sequence (whole entry): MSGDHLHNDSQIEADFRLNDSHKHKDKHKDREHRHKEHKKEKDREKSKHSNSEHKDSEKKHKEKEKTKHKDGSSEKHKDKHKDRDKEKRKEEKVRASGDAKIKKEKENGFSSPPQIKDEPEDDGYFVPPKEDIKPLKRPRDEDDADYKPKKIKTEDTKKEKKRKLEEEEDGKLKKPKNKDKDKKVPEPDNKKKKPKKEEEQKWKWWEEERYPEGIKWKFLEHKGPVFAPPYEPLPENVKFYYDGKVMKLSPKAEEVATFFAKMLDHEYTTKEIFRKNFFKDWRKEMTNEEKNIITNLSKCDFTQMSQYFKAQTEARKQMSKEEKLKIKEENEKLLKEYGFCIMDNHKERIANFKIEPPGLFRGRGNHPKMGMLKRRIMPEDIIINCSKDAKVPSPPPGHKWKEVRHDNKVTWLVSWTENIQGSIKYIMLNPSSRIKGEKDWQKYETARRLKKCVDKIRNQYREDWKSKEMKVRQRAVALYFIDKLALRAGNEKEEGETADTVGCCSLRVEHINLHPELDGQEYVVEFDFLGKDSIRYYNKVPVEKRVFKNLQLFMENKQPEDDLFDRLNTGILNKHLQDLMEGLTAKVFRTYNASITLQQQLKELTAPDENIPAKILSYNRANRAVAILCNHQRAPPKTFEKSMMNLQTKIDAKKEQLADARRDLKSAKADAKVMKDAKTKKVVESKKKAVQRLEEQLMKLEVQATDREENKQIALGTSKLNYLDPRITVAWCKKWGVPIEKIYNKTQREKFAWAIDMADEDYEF
In short: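 Supercoiled pHOT DNA (200 ng) and compound in 10 mM Tris-HCl pH 7.9 with 1 mM EDTA at 37 °C. Reaction started with 1 unit topo I, run 30−45 min, stopped with 10% SDS. Products separated on 1% agarose at 50 V for 90 min and stained with ethidium bromide.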

[3] = Cell cycle arrest in human CL141T cells assessed as accumulation at sub-G1 phase at 0.5 x IC50 to 2 x IC50 after 72 hrs by propidium iodide staining-based FACS flow cytometric analysis; type: functional
In short: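 CL141T cells treated at 0.5-, 1- and 2-fold IC50 for 24, 48 and 72 h. Cells fixed in ice-cold 70% EtOH, then stained with 4 μg/mL propidium iodide in PBS with 1% Triton X-100 and 0.1 mg/mL RNase A. Phase distribution from flow cytometry DNA histograms; sub-G1 fraction scored as well.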

HT-29 = assay: Cytotoxicity against human HT-29 cells after 72 hrs by Alamar blue assay; type: functional, cell-based; conditions: HT-29, 72 h
In short: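 Cells exposed to compound for 72 h, then Alamar blue added with a further 10−12 h at 37 °C and a spectrophotometric read. IC50 from six or seven concentrations by median-effect analysis; mean ± STDEV, n = 3. CL141T is a line derived from a patient lung tumor passaged as a SCID mouse xenograft.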

NCI-H460 [4] = assay: Induction of apoptosis in human H460 cells assessed as increase in cleaved PARP expression at IC50 after 24 to 72 hrs by Western blotting analysis; type: functional, cell-based
In short: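 H460 cells treated at IC50 for 24 and 72 h. Lysate proteins separated by SDS-PAGE and blotted to nitrocellulose, blocked in 5% milk/PBST. Primary antibodies to caspase-3, caspase-7, PARP (full-length and cleaved) and β-actin applied for 1 h at room temperature or overnight at 4 °C; HRP secondary with ECL detection.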

A549 = assay: Antitumor activity against human A549 cells xenografted in nude mouse assessed as tumor growth inhibition at 25 mg/kg, iv qd administered 4 days measured on day 20 relative to vehicle-treated control; type: functional; conditions: read-out: TGI
[5] = Cytotoxicity against human KB-VIN10 cells after 72 hrs by Alamar blue assay; conditions: KB-VIN10, 72 h

Q: Which Activity (NCI-H460 [1]) does the source give for `Cc1c(CO)c(CO)c2n1Cc1c(c3ccccc3n1C)C2` here?
A: 61.35%

Q: What about the inhibition [2] of the same compound?
A: Active

Q: What about the Activity [3] of the same compound?
A: Active

Q: What about the IC50 (HT-29) of the same compound?
A: 3350 nM

Q: And the Activity (NCI-H460 [4])?
A: Active

Q: And the inhibition in vivo at 25 mg/kg (A549)?
A: 50%

Q: What about the IC50 [5] of the same compound?
A: 1310 nM
